Results published in ChEMBL document CHEMBL1806459, “Discovery of N-(1-ethylpropyl)-[3-methoxy-5-(2-methoxy-4-trifluoromethoxyphenyl)-6-methyl-pyrazin-2-yl]amine 59 (NGD 98-2): an orally active corticotropin releasing factor-1 (CRF-1) receptor antagonist” (J Med Chem, 2011).
≈ marks a conversion by molar mass, not a printed value. Calls of active or inactive are those of the source. The rule behind the calls is not given here.

Assays:
[1] = biological target: T1, Corticotropin-releasing factor receptor 1 (Homo sapiens, UniProt P34998); assay: Displacement of [125I]-sauvagine from human CRF-1 receptor expressed in human IMR-32 cells after 2 hrs by scintillation counting; format: cell-based
T1 sequence (P34998 whole entry): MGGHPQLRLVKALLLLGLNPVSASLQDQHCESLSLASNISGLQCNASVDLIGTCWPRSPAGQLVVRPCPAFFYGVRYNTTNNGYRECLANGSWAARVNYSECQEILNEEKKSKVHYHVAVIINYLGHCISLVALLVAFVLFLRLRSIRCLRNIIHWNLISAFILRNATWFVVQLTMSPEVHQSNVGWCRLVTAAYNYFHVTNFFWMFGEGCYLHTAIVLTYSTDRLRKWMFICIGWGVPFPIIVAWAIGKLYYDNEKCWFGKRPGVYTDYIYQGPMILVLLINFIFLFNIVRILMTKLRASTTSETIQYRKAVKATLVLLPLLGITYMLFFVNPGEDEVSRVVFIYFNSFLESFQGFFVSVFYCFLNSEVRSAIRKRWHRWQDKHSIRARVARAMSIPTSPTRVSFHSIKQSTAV
Outline: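 Competition binding against 125I-sauvagine on membrane preparations from IMR-32 human neuroblastoma cells, which express CRF-1 endogenously. Modified from a published method.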

[2] = Half life in human microsomes; format: ADME, Microsome
Outline: (§1)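 Stability in human or rat liver microsomes; half-life (T1/2, min) of compound turnover reported.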

[3] = Half life in rat microsomes; format: ADME, Microsome; outline: as §1
[4] = biological target: T1, Corticotropin-releasing factor receptor 1; assay: Antagonist activity at human CRF-1 receptor; format: functional
[5] = biological target: Corticotropin-releasing factor receptor 1 (Rattus norvegicus, UniProt P35353); assay: Displacement of [125I]-sauvagine from rat CRF-1 receptor expressed in rat cortical membrane after 2 hrs by scintillation counting; format: cell membranes
Corticotropin-releasing factor receptor 1 (Rattus norvegicus, UniProt P35353), sequence (P35353 whole entry): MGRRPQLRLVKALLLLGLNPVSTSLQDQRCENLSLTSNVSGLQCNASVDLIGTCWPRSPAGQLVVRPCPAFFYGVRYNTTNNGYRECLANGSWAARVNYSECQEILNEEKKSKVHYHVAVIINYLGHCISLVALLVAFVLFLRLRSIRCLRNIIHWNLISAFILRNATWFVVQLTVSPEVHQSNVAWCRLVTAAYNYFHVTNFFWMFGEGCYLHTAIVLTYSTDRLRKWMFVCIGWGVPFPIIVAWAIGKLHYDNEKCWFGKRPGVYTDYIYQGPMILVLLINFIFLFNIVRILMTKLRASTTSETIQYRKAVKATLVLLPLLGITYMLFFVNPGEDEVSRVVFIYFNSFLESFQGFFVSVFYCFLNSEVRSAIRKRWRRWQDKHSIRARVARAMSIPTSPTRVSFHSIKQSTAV
Outline: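 Displacement of [125I]-sauvagine binding from rat cortical membrane homogenate with increasing compound concentrations; Ki derived.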

Rattus norvegicus [6] = assay: Decrease in restrained-stress induced ATCH release in plasma of Sprague-Dawley rat at 10 mg/kg, po pretreated with compound for 1 hr by radioimmunoassay; format: functional, organism-based; set-up: dose 10 mg/kg
Outline: (§2)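 Rats were dosed orally 1 h before a 10 min period of physical restraint, across a 1–30 mg/kg range. The read-out was plasma ACTH, compared against vehicle-treated stressed and unstressed rats.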

Rattus norvegicus [7] = assay: Decrease in restrained-stress induced ATCH release in plasma of Sprague-Dawley rat at 3 mg/kg, po pretreated with compound for 1 hr by radioimmunoassay; format: functional, organism-based; set-up: dose 3 mg/kg; outline: as §2
Rattus norvegicus [8] = assay: Antihyperlocomotion activity in Wistar rat assessed as decrease in CRF-induced hyperlocomotion at 10 mg/kg, po administered 1 hr before CRF challenge measured after 1 hr; format: functional, organism-based; set-up: dose 10 mg/kg
Outline: (§3)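 Oral dosing in rats 1 h before an ICV CRF challenge of 0.3 μg, across a 1–30 mg/kg range. The read-out was locomotor movement time, compared against TPGS-vehicle rats given CRF and rats given vehicle without CRF.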

Rattus norvegicus [9] = assay: Antihyperlocomotion activity in Wistar rat assessed as decrease in CRF-induced hyperlocomotion at 3 mg/kg, po administered 1 hr before CRF challenge measured after 1 hr; format: functional, organism-based; set-up: dose 3 mg/kg; outline: as §3
Rattus norvegicus [10] = assay: Ex vivo CRF-1 receptor occupancy in po dosed rat cortical homogenate assessed as inhibition of [I125]-sauvagine binding pretreated for 3 hrs; format: functional, organism-based
Outline: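 Rats dosed orally at 1, 3 and 10 mg/kg; cortex taken at 3 h for ex vivo binding. Specific [125I]-sauvagine binding compared with vehicle-treated rats to give ex vivo ID50.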

SMILES: CCc1nc(NC(CC)CC)c(OC)nc1-c1ccc(OC(F)F)cc1Cl
- Ki [1]: 1.4 nM
- half-life [2]: 120 min
- half-life [3]: 47 min

SMILES: CCc1nc(-c2ccc(OC)cc2OC(F)(F)F)c(CC)nc1NC(CC)CC
- Ki [1]: 4.1 nM
- half-life [2]: 16 min
- half-life [3]: 4.1 min

SMILES: CCc1nc(-c2ccc(OC(C)C)cc2OC)c(CC)nc1NC(CC)CC
- Ki [1]: 4.2 nM
- half-life [2]: 11 min
- half-life [3]: < 1 min

SMILES: CCc1nc(-c2ccc(Cl)cc2Cl)c(OC)nc1NC(CC)CC
- Ki [1]: 8 nM
- half-life [2]: 42 min
- half-life [3]: 11 min

SMILES: CCc1nc(NC(CC)CC)c(OC)nc1-c1ccc(Cl)cc1Cl
- Ki [1]: 5.9 nM
- half-life [2]: 35 min

SMILES: CCc1nc(-c2ccc(C)cc2OC)c(CC)nc1NC(CC)CC
- Ki [1]: 23.7 nM
- half-life [2]: 11 min
- half-life [3]: < 1 min

SMILES: CCc1nc(-c2ccc(Cl)cc2Cl)c(CC)nc1CC(CC)CC
- Ki [1]: 68 nM
- half-life [2]: 13 min
- half-life [3]: 2.5 min

SMILES: CCC(CC)Nc1nc(C)c(-c2ccc(Cl)cc2Cl)nc1OC
- Ki [1]: 4.3 nM

SMILES: CCOc1nc(-c2ccc(Cl)cc2Cl)c(CC)nc1NC(CC)CC
- Ki [1]: 151 nM
- half-life [2]: 120 min
- half-life [3]: 74 min

SMILES: CCc1nc(-c2ccc(OC)cc2O)c(CC)nc1NC(CC)CC
- Ki [1]: 1180 nM
- half-life [2]: 18 min
- half-life [3]: 5.9 min

SMILES: CCc1nc(-c2ccc(Cl)cc2Cl)c(CC)nc1NC(C)CN(C)C (stereo not drawn)
- Ki [1]: 489 nM
- half-life [2]: 7 min
- half-life [3]: < 1 min

SMILES: CCc1nc(NC(CC)CC)c(OC)nc1-c1ccc(C(F)(F)F)cc1OC
- Ki [1]: 4.4 nM
- half-life [2]: 73 min
- half-life [3]: 23 min

SMILES: CCc1nc(NC(CC)CC)cnc1-c1ccc(Cl)cc1Cl
- Ki [1]: 545 nM
- half-life [2]: 28 min

SMILES: CCc1nc(-c2ccc(OC)cc2Cl)c(OC)nc1NC(CC)CC
- Ki [1]: 1.1 nM
- half-life [2]: 120 min

SMILES: CCc1nc(-c2ccc(Cl)cc2Cl)c(CC)nc1OC(CC)CC
- Ki [1]: 46 nM
- half-life [2]: 10 min
- half-life [3]: 2.5 min

SMILES: CCC(CC)Nc1nc(C)c(-c2ccc(Cl)cc2Cl)nc1C
- Ki [1]: 27 nM
- half-life [2]: 29 min
- half-life [3]: 3.2 min

SMILES: CCc1nc(-c2ccc(Cl)cc2Cl)c(CC)nc1NC(COC)COC
- Ki [1]: 224 nM
- half-life [2]: 9 min
- half-life [3]: 2.5 min

SMILES: CCc1nc(NC(CC)CC)c(I)nc1-c1ccc(Cl)cc1Cl
- Ki [1]: 12 nM

SMILES: CCc1nc(-c2ccc(Cl)cc2Cl)c(CC)nc1NC(C1CC1)C1CC1
- Ki [1]: 3.7 nM
- half-life [2]: 11 min
- half-life [3]: 2.5 min

SMILES: CCc1nc(-c2ccc(Cl)cc2Cl)c(C)nc1NC(CC)CC
- Ki [1]: 8.6 nM
- half-life [2]: 18 min
- half-life [3]: 4.2 min

SMILES: CCc1nc(N(CC2CC2)CC2CC2)c(CC)nc1-c1ccc(Cl)cc1Cl
- Ki [1]: 26 nM
- half-life [2]: 8 min
- half-life [3]: < 1 min

SMILES: CCc1nc(-c2ccc(OC)nc2OC)c(CC)nc1NC(CC)CC
- Ki [1]: 11.6 nM
- half-life [2]: 9 min
- half-life [3]: 2.5 min

SMILES: CCc1nc(-c2cnc(OC)nc2OC)c(CC)nc1NC(CC)CC
- Ki [1]: 17.2 nM
- half-life [2]: 7 min
- half-life [3]: < 1 min

SMILES: CCc1nc(-c2ccc(OC(F)(F)F)cc2OC)c(OC)nc1NC(CC)CC
- Ki [1]: 6.1 nM
- half-life [2]: 52 min
- half-life [3]: 36 min

SMILES: CCC(CC)Nc1nc(OC)c(-c2ccc(Cl)cc2Cl)nc1OC
- Ki [1]: 8.4 nM
- half-life [2]: 16 min
- half-life [3]: 2.5 min

SMILES: CCc1nc(NC(CC)CC)c(Cl)nc1-c1ccc(Cl)cc1Cl
- Ki [1]: 71 nM
- half-life [2]: 10 min
- half-life [3]: < 1 min

SMILES: CCc1nc(-c2ccc(OC)cc2OC)c(CC)nc1NC(CC)CC
- Ki [1]: 7.3 nM
- half-life [2]: 8 min
- half-life [3]: 2.5 min

SMILES: CCc1nc(NC(CC)CC)c(OC)nc1-c1ccc(OC)cc1C(F)(F)F
- Ki [1]: 2.2 nM
- half-life [2]: 120 min
- half-life [3]: 120 min

SMILES: CCC(CC)Nc1nc(C)c(-c2ccc(C(F)(F)F)cc2OC)nc1OC
- Ki [1]: 1.3 nM
- half-life [2]: 120 min
- half-life [3]: 120 min

SMILES: CCc1nc(-c2ccc(C(F)(F)F)cc2OC)c(CC)nc1NC(CC)CC
- Ki [1]: 5.6 nM
- half-life [2]: 11 min

SMILES: CCc1nc(-c2ccc(Cl)cc2Cl)c(CC)nc1SC(C)CC (stereo not drawn)
- Ki [1]: 401 nM
- half-life [2]: 17 min
- half-life [3]: 4.1 min

SMILES: CCCCc1nc(-c2ccc(Cl)cc2Cl)c(CC)nc1NC(CC)CC
- Ki [1]: 3660 nM
- half-life [2]: 22 min
- half-life [3]: 4.2 min

SMILES: CCOc1ccc(-c2nc(OC)c(NC(CC)CC)nc2C)c(Cl)c1
- Ki [1]: 5.9 nM
- half-life [2]: 120 min
- half-life [3]: 47 min

SMILES: CCCN(CCC)c1c(C)ncc2c(-c3ccc(Cl)cc3Cl)cccc12
- Ki [4]: 103 nM

SMILES: CCOc1ccc(-c2nc(CC)c(NC(CC)CC)nc2CC)c(OC)c1
- Ki [1]: 7.8 nM

SMILES: CCCC(CCC)N1CCn2nc(-c3ccc(Cl)cc3Cl)c3nc(C)cc1c32
- Ki [4]: 4 nM

SMILES: CCC(CC)Nc1nc(C)c(-c2ccc(OC(F)F)cc2Cl)nc1OC
- Ki [1]: 4.6 nM
- half-life [2]: 120 min
- half-life [3]: 48 min

SMILES: CCc1cc(OC)ccc1-c1nc(OC)c(NC(CC)CC)nc1CC
- Ki [1]: 1.9 nM
- half-life [2]: 120 min
- half-life [3]: 120 min

SMILES: CCc1nc(-c2ccc(OC(F)(F)F)cc2OC)c(CC)nc1NC(CC)CC
- Ki [1]: 7.2 nM
- half-life [2]: 13 min
- half-life [3]: 2.5 min

SMILES: CCCN(CCN(C)C)c1nc(CC)c(-c2ccc(Cl)cc2Cl)nc1CC
- Ki [1]: 1540 nM
- half-life [2]: 5 min
- half-life [3]: < 1 min

SMILES: CCc1nc(-c2ccc(OC)cc2C(F)(F)F)c(CC)nc1NC(CC)CC
- Ki [1]: 4.4 nM
- half-life [2]: 12 min
- half-life [3]: 4.3 min

SMILES: CCc1nc(N(CCOC)CCOC)c(CC)nc1-c1ccc(Cl)cc1Cl
- Ki [1]: 128 nM
- half-life [2]: 2 min
- half-life [3]: < 1 min

SMILES: CCC(CC)Nc1nc(OC)c(-c2ccc(Cl)cc2Cl)nc1C
- Ki [1]: 14.4 nM
- half-life [2]: 56 min
- half-life [3]: 17 min

SMILES: CCCN(CC1CC1)c1nc(CC)c(-c2ccc(Cl)cc2Cl)nc1CC
- Ki [1]: 19.2 nM
- half-life [2]: 12 min
- half-life [3]: 4.2 min

SMILES: CCc1nc(NC(CC)CC)c(C)nc1-c1ccc(Cl)cc1Cl
- Ki [1]: 54 nM
- half-life [2]: 27 min
- half-life [3]: 11 min

SMILES: COCC(COC)Nc1nc(C)nc2c(-c3ccc(Cl)cc3Cl)c(C)nn12
- Ki [4]: 2 nM

SMILES: CCc1nc(-c2cnc(C)cc2N(C)C)c(CC)nc1NC(CC)CC
- Ki [1]: 7.6 nM
- half-life [2]: 7 min
- half-life [3]: < 1 min

SMILES: CCc1nc(NC(CC)CC)c(F)nc1-c1ccc(Cl)cc1Cl
- Ki [1]: 167 nM
- half-life [2]: 73 min
- half-life [3]: 21 min

SMILES: CCc1nc(-c2ccc(OC(F)F)cc2Cl)c(OC)nc1NC(CC)CC
- Ki [1]: 2.5 nM
- half-life [2]: 120 min
- half-life [3]: 17 min

SMILES: CCCN(CCC)c1cc(C)nc2c(-c3cnc(N(C)C)cc3C)c(C)nn12
- Ki [5]: 3.8 nM
- Activity (Rattus norvegicus [6]): Active
- Activity (Rattus norvegicus [7]): Active
- Activity (Rattus norvegicus [8]): Active
- Activity (Rattus norvegicus [9]): Active
- IC50 (Rattus norvegicus [10]): 0.074 µg/mL (≈ 0.194 µM)
- ED50 (Rattus norvegicus [10]; po, read-out: ID50 (the source's name)): 7.2 mg/kg
